Data as given in ChEMBL document CHEMBL4513216, “Probing the Open Global Health Chemical Diversity Library for Multistage-Active Starting Points for Next-Generation Antimalarials” (ACS Infect Dis, 2020).

Experiment: Toxicity liver stage against HepG2, at 10uM
Format: cell-based
Set-up: test concentration 10 uM, cell line HepG2-A16-CD81EGFP
Conditions: human, HepG2-A16-CD81EGFP cells; read-out: INHIBITION
In short: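 Uninfected HepG2-A16-CD81EGFP cells, 3 × 10^3 per well, 1536-well, plated on prespotted compound at 10 μM final, parasite-free screening media added to match infected plates; puromycin 10 μM positive, DMSO 0.5% negative; run in parallel with 48 h PbLuc assay at 37 °C, 5% CO2; viability by CellTiter-Glo luminescence, normalized to controls.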
In the case of CCc1c(C)sc2c1c(N)nc(=O)n2CCN1CCOCC1, the cytotoxicity at 10 µM is reported as 1.17%.
CC1=Nc2c(c(=O)[nH]n2C(C)C)C(c2ccc3c(c2)n(C)c(=O)n3C)S1 (stereo unspecified) showed a cytotoxicity at 10 µM of 3.75%.
With O=c1n(Cc2cccc(C(F)(F)F)c2)nc2ncccn12 the cytotoxicity at 10 µM was -8.64%.
With C1CN(c2nc3c(c(NC4CC4)n2)CN(CC2CCOC2)CC3)CCO1 (stereo unspecified) the cytotoxicity at 10 µM was -2.22%.
COCCO[C@H]1CCN(c2cc(OC)ncn2)[C@H]1Cc1ccncc1 showed a cytotoxicity at 10 µM of -146%.
With O=C(c1ccoc1)N1C[C@@H]2CN(c3ncccn3)C[C@@H]2C1 the cytotoxicity at 10 µM was -5.3%.
In the case of CCOC(=O)C1CN(S(=O)(=O)CC)Cc2ncn(CC)c21 (stereo unspecified), the cytotoxicity at 10 µM is reported as 6.83%.
Compound Cc1ccnc(OC[C@]23COC[C@H]2CN(C(=O)Cc2ccsc2)C3)n1 has a cytotoxicity at 10 µM of -0.376%.
CC(=O)N1[C@H](Cn2cncn2)C[C@@H]2CN(c3ncccn3)CC[C@@H]21 showed a cytotoxicity at 10 µM of -2.96%.
O=C1NCC[C@]12CN(Cc1ccsc1)C[C@H]2c1ccccc1 showed a cytotoxicity at 10 µM of -142%.
For COC(=O)CCC(=O)N1CCC2(CN(Cc3cccc(F)c3)C2)C1, the cytotoxicity at 10 µM was 4.6%.
For CCn1nc(C)c2nc(C(C)C)nc(N3CCOCC3)c21, the cytotoxicity at 10 µM was 2.88%.
In the case of CN1CCCC1c1cncc(C(=O)NCCN2CCCC2)n1 (stereo unspecified), the cytotoxicity at 10 µM is reported as 8.6%.
NC(=O)CN1CCC(c2cncc(-c3cccc(Cl)c3)n2)CC1 gave a cytotoxicity at 10 µM of -26.4%.
Work on CCCn1cc(C(=O)NCCS(N)(=O)=O)c2ccccc21 yielded a cytotoxicity at 10 µM of 5.15%.
Work on CCSCc1ccc(C(=O)N2CCCN(CC(N)=O)CC2)cc1 yielded a cytotoxicity at 10 µM of 10.5%.
COc1cccc(-c2cc(NCc3cscn3)n(C)n2)c1 gave a cytotoxicity at 10 µM of 3.69%.
With CC(Cn1cccn1)NC(=O)C1=Cc2ccccc2OC1 (stereo unspecified) the cytotoxicity at 10 µM was 2.86%.
For CC(CNC(=O)c1cc(N2CCNC2=O)ccc1F)c1ccccc1 (stereo unspecified), the cytotoxicity at 10 µM was -2.1%.
For Cc1nnc2n1CCN(C(=O)c1cnc3c(cnn3C(C)C)c1)C2, the cytotoxicity at 10 µM was -6.69%.
Compound NC(=O)c1cnc(NC2CCN(C(=O)C3CC3)CC2)c(Cl)c1 has a cytotoxicity at 10 µM of -14.2%.
With O=C(NCc1ccccc1OCCO)Nc1ccc2c(c1)CCC2 the cytotoxicity at 10 µM was 9.46%.
In the case of COC(=O)c1ccc(Cn2nc(C)cc2C)c(F)c1, the cytotoxicity at 10 µM is reported as 4.11%.
With Cc1nsc(N2CCCN(C(=O)NCc3cccnc3)CC2)n1 the cytotoxicity at 10 µM was -0.555%.
In the case of CC(C)C(=O)NC1CCN(c2cccc(OC(F)(F)F)c2)C1=O (stereo unspecified), the cytotoxicity at 10 µM is reported as -4.13%.
With Cc1c(CNC(=O)NCc2cccc(-n3cncn3)c2)cnn1C the cytotoxicity at 10 µM was 1.78%.
In the case of COc1c(CNC2CCOc3ccccc32)c(C)nn1C (stereo unspecified), the cytotoxicity at 10 µM is reported as 4.25%.
Work on CC(NC(=O)N(C)Cc1ccc2c(c1)OCO2)c1nncn1C (stereo unspecified) yielded a cytotoxicity at 10 µM of -1.31%.
In the case of CN(C(=O)c1ccc(C#N)cc1)C1CCN(c2ccccn2)CC1, the cytotoxicity at 10 µM is reported as -7.56%.
In the case of Cc1ccccc1CNCC(O)c1ccc(OC(C)C)cc1 (stereo unspecified), the cytotoxicity at 10 µM is reported as -6.17%.
For O=C(c1ccc(=O)[nH]n1)N1CCC(CN2CCOCC2)CC1, the cytotoxicity at 10 µM was 4.13%.
With CS(=O)(=O)c1nccn1CCOc1ccc(F)cc1Cl the cytotoxicity at 10 µM was 13.1%.
For Cc1cc(C(=O)NCC(=O)NC(c2ncccc2C)C(C)C)c(C)o1 (stereo unspecified), the cytotoxicity at 10 µM was -9.6%.
Work on CC(NC(=O)COc1ccccc1Cl)c1nnc2n1CCC2 (stereo unspecified) yielded a cytotoxicity at 10 µM of -6%.
COc1ccc(C)cc1C(C)NCc1cccn1C (stereo unspecified) showed a cytotoxicity at 10 µM of -5.89%.
In the case of Cc1cccc(-c2nc(C)nn2CN2CCN(S(C)(=O)=O)CC2)c1, the cytotoxicity at 10 µM is reported as 0.729%.
In the case of Nc1cc2c(nn1)CCN(C(=O)c1ccc(-c3ccco3)[nH]c1=O)C2, the cytotoxicity at 10 µM is reported as -3.73%.
For COc1c(C)cnc(CSc2nnc(C)s2)c1C, the cytotoxicity at 10 µM was -4.66%.
CCCn1ncc(C(=O)N2CCN(C3CCCC3)CC2)c1C gave a cytotoxicity at 10 µM of -151%.
O=C1NC2(CCN(C(=O)c3ccc(Cl)cn3)CC2)CC1c1ccccc1 (stereo unspecified) showed a cytotoxicity at 10 µM of 2.75%.
In the case of COc1nc2c(cc1C(=O)NC(C)Cc1cnccn1)CCC2 (stereo unspecified), the cytotoxicity at 10 µM is reported as -135%.
In the case of CC(C)(N)c1cn([C@@H]2c3ccccc3C3(CCNCC3)[C@H]2O)nn1, the cytotoxicity at 10 µM is reported as -4.67%.
CC(=O)N1CCCC(C(=O)NCCc2nc(Cc3ccccc3)no2)C1 (stereo unspecified) gave a cytotoxicity at 10 µM of 3.81%.
In the case of COc1cccc(-n2cc(-c3ccnc(NC(CO)C(C)C)n3)cn2)c1 (stereo unspecified), the cytotoxicity at 10 µM is reported as 2.74%.
In the case of CCC1(CO)CCCN(C(=O)c2cc(COc3ccccc3F)[nH]n2)C1 (stereo unspecified), the cytotoxicity at 10 µM is reported as 20.8%.
With CN(Cc1nc(-c2cccnc2)no1)C(=O)c1c2c(nn1C)CCCC2 the cytotoxicity at 10 µM was 7.54%.
In the case of CC(=O)NCCC1CCCCN1S(=O)(=O)c1cccc(F)c1 (stereo unspecified), the cytotoxicity at 10 µM is reported as -155%.
For COC(=O)CNC(=O)CC1COc2ccc(C(=O)N(C)C)cc2N1C (stereo unspecified), the cytotoxicity at 10 µM was -8.8%.
In the case of COCc1ccc(C(=O)N2CCN(CC3CC3)[C@@H]3CS(=O)(=O)C[C@@H]32)o1, the cytotoxicity at 10 µM is reported as -15.5%.
With CCc1c(C)nn(CCNC(=O)c2cc(C3CC3)n[nH]2)c1C the cytotoxicity at 10 µM was -12.1%.
Compound c1ccc(Cc2nc(CNC3CCOC4(CCOCC4)C3)no2)cc1 (stereo unspecified) has a cytotoxicity at 10 µM of -10.6%.
Work on O=S1(=O)C[C@@H]2[C@H](C1)N(Cc1nc3ccccc3[nH]1)CCN2CC1CC1 yielded a cytotoxicity at 10 µM of -133%.
With Cc1nccn1CCC1CCCCN1Cc1ccc(N(C)C)nc1 (stereo unspecified) the cytotoxicity at 10 µM was 21.3%.
CC(C)c1cc(NC(=O)c2ccc([S+]([O-])C(C)C)cc2)[nH]n1 (stereo unspecified) gave a cytotoxicity at 10 µM of -7.52%.
Work on Cc1cc(C2CCCN(C(=O)CCc3cscn3)C2)n[nH]1 (stereo unspecified) yielded a cytotoxicity at 10 µM of -0.939%.
Cc1cc(C)n(CCN2CCOC(CNc3cccnn3)C2)n1 (stereo unspecified) gave a cytotoxicity at 10 µM of -3.2%.
For CC(=O)N1CCCC1C(=O)NCCOc1cccc(F)c1 (stereo unspecified), the cytotoxicity at 10 µM was -7.81%.
Compound CC(C)(C)c1ncc(C(=O)NCCNc2ncccn2)s1 has a cytotoxicity at 10 µM of -1.62%.
With Cc1nc2n(n1)CC(NCc1cnn(-c3ccccc3)n1)CC2 (stereo unspecified) the cytotoxicity at 10 µM was -3.69%.
Work on Cn1cnc2c1CCN(Cc1cccc(C(=O)N3CCCCC3)c1)C2 yielded a cytotoxicity at 10 µM of -2.75%.
CC(=O)NCC1CCN(C(=O)CCOc2ccc(C(C)C)cc2)CC1 gave a cytotoxicity at 10 µM of -11.6%.
Compound CC(C)c1noc(CCCC(=O)N2CCN(Cc3cccnc3)CC2)n1 has a cytotoxicity at 10 µM of -2.96%.
For CC(C)c1nc(CN2CCOC(Cn3cccn3)C2)no1 (stereo unspecified), the cytotoxicity at 10 µM was -9.43%.
In the case of CC(Cn1cccn1)NC(=O)c1cccs1 (stereo unspecified), the cytotoxicity at 10 µM is reported as -4.26%.
COCCOc1ncccc1C(=O)N1CCCCC1c1nccs1 (stereo unspecified) gave a cytotoxicity at 10 µM of -11.5%.
In the case of COc1ccc(F)cc1C(=O)N1CCCC(CNS(C)(=O)=O)C1 (stereo unspecified), the cytotoxicity at 10 µM is reported as -20%.
Cc1nnc(NC(=O)NCc2ccnc(N(C)C)c2)s1 gave a cytotoxicity at 10 µM of -10.2%.
With Cc1cn2nc(N3CCCC3Cn3nc(C)nc3C)sc2n1 (stereo unspecified) the cytotoxicity at 10 µM was -14.6%.
In the case of CC(c1cccc(F)c1)N1CCN(Cc2nccn2C)CC1 (stereo unspecified), the cytotoxicity at 10 µM is reported as -7.81%.
With c1ccc(-c2nc(CN3CCCC(Cn4cncn4)C3)no2)cc1 (stereo unspecified) the cytotoxicity at 10 µM was 3.71%.
In the case of CN(C)CCN(C)C(=O)Cc1ccc2c(c1)OCCO2, the cytotoxicity at 10 µM is reported as -7.94%.
In the case of O=C(c1ccnnc1)N1CCN(Cc2cccnc2)c2ncccc2C1, the cytotoxicity at 10 µM is reported as 0.121%.
Cc1cccc(CN2C(=O)CCC23CCN(C(=O)NC(C)C)CC3)n1 gave a cytotoxicity at 10 µM of 5%.
CN(C)C(=O)N1CCc2onc(C(=O)Nc3cccnc3)c2C1 showed a cytotoxicity at 10 µM of 4.85%.
Cn1ccnc1CN1CCC(F)(F)C2(CCN(c3cnccn3)C2)C1 (stereo unspecified) showed a cytotoxicity at 10 µM of 16.4%.
With COC1COC2(CCN(Cc3ccc4c(c3)OCO4)CC2)C1 (stereo unspecified) the cytotoxicity at 10 µM was 0.729%.
O=C(Nc1cnccn1)[C@@H]1C[C@H]2OCC[C@H]2N(Cc2ccsc2)C1 showed a cytotoxicity at 10 µM of -2.31%.
Work on Cc1nc(CN2Cc3nccn3CC(CN3CCOCC3)C2)cs1 (stereo unspecified) yielded a cytotoxicity at 10 µM of 0.951%.
CN1C(=O)CC(c2ccccc2)C12CCN(CC1CC1)CC2 (stereo unspecified) showed a cytotoxicity at 10 µM of -1.95%.
Work on CO[C@H]1CC[C@H]2[C@H]1OCCN2Cc1ccc(F)cc1 yielded a cytotoxicity at 10 µM of 7.34%.
Compound O=C(NC1CCC2(CCC(=O)N2CC2CC2)CC1)c1cnccn1 (stereo unspecified) has a cytotoxicity at 10 µM of 0.729%.
